In test [1] the test system is HeLa C3. Briefly: Induction of apoptosis in human HeLaC3 cells assessed as reduction of yellow fluorescent protein/cyan fluorescent protein emission ratio below 3 at 20 uM after 72 hrs using fluorescent plate reader. It counts as functional, cell-based. In outline:
(§1)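 HeLa-C3 cells express a caspase-3-cleavable CFP/YFP biosensor and are grown in MEM with 10% FBS and penicillin/streptomycin at 37 °C, 5% CO2. Seed 7500 cells per well and incubate 12-16 h. Take a 0 h read (ex 440 nm; em 486 nm CFP, 535 nm YFP), then replace the medium with compound-containing medium; include cell-free background wells. Read repeatedly up to 72 h. A YFP/CFP ratio below 3 scores as apoptotic. Triplicate wells, three experiments; 0.1% DMSO negative control.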

The subject of test [2] is HeLa C3. Briefly: Induction of apoptosis in human HeLaC3 cells assessed as reduction of yellow fluorescent protein/cyan fluorescent protein emission ratio below 3 at 20 uM after 24 hrs using fluorescent plate reader. It counts as functional, cell-based. The method, boiled down:
as §1

The subject of test [3] is HeLa C3. Briefly: Induction of apoptosis in human HeLaC3 cells assessed as reduction of yellow fluorescent protein/cyan fluorescent protein emission ratio below 3 at 20 uM after 48 hrs using fluorescent plate reader. It counts as functional, cell-based. The method, boiled down: as §1
Test [4] concerns HeLa C3. Description: Induction of apoptosis in human HeLaC3 cells assessed as shrinkage and detached morphology at 20 uM after 24 hrs. It counts as functional, cell-based.
Test [5] relates to HeLa C3. Description: Induction of apoptosis in human HeLaC3 cells assessed as shrinkage and detached morphology at 20 uM after 48 hrs. It counts as functional, cell-based.
Test [6] has as its system HeLa C3. Description: Induction of apoptosis in human HeLaC3 cells assessed as shrinkage and detached morphology at 20 uM after 72 hrs. It counts as functional, cell-based.
Test [7] concerns HeLa C3. Description: Induction of apoptosis in human HeLaC3 cells assessed as reduction of yellow fluorescent protein/cyan fluorescent protein emission ratio below 3 at 500 nM after 48 hrs using fluorescent plate reader.
The test system of test [8] is HeLa C3. Briefly: Induction of apoptosis in human HeLaC3 cells assessed as shrinkage and detached morphology at 500 nM after 24 hrs.
Test [9] relates to HeLa C3. Description: Induction of apoptosis in human HeLaC3 cells assessed as reduction of yellow fluorescent protein/cyan fluorescent protein emission ratio below 3 at 500 nM after 24 hrs using fluorescent plate reader.
Test [10] concerns HeLa C3. Briefly: Induction of apoptosis in human HeLaC3 cells assessed as shrinkage and detached morphology at 500 nM after 48 hrs.
Test [11] has as its system HeLa C3. Description: Induction of apoptosis in human HeLaC3 cells assessed as shrinkage and detached morphology at 500 nM after 72 hrs.
In test [12] the test system is HeLa C3. Briefly: Induction of apoptosis in human HeLaC3 cells assessed as reduction of yellow fluorescent protein/cyan fluorescent protein emission ratio below 3 at 500 nM after 72 hrs using fluorescent plate reader.

Calls of active or inactive are those of the source. No cut-off for these calls is given here.

As to `CC(C)=CCC/C(C)=C/C[C@@H]1C[C@@]2(CC=C(C)C)C(=O)c3c(oc4cc(O)c(O)cc4c3=O)[C@](CC=C(C)C)(C2=O)C1(C)C`, the outcome in the test on HeLa C3 [1] and in the test with HeLa C3 [3] was Active. The outcome in the test with HeLa C3 [2] was inactive.
On to `COc1cc(O)c2c(=O)c3ccc(O)c(O)c3oc2c1CCC(C)(C)O`, for which, in the test with HeLa C3 [1], the outcome was Active. The result in the test on HeLa C3 [2] and with HeLa C3 [3] was inactive.
With `CC(C)=CCC/C(C)=C/C[C@H]1C[C@]2(C/C=C(\C)CCC=C(C)C)C(=O)[C@@](CC=C(C)C)(C(=O)C(C(=O)c3ccc(O)c(O)c3)=C2O)C1(C)C`, the outcome with HeLa C3 [1] was Active. Besides, the outcome in the test with HeLa C3 [2] and with HeLa C3 [3] was inactive.
In the case of `CC1(C)C=Cc2cc3c(=O)c4c(O)cc(O)cc4oc3c(O)c2O1`, the result in the test on HeLa C3 [1] was Active. Further, the result with HeLa C3 [2] and in the test with HeLa C3 [3] was inactive.
With `COc1cc(O)c2c(=O)c3c(CC=C(C)C)cc(O)c(O)c3oc2c1C/C=C(\C)CCC=C(C)C`, the result in the test with HeLa C3 [1] and in the test with HeLa C3 [3] was Active. Besides, the result in the test with HeLa C3 [2] was inactive.
For the molecule `CC(C)=CCC/C(C)=C/C[C@@H]1C[C@]2(CC=C(C)C)C(=O)[C@@](CC=C(C)C)(C(=O)C(C(=O)c3ccc(O)c(O)c3)=C2O)[C@@]1(C)CCC=C(C)C`, the result in the test with HeLa C3 [4], with HeLa C3 [1], in the test on HeLa C3 [5], in the test with HeLa C3 [2], in the test on HeLa C3 [6] and with HeLa C3 [3] was Active.
For the molecule `CC(C)=CCC/C(C)=C/C[C@H]1C[C@@]2(CC=C(C)C)C(=O)c3c(oc4cc(O)c(O)cc4c3=O)[C@](CC=C(C)C)(C2=O)C1(C)C`, the outcome in the test on HeLa C3 [1] and in the test on HeLa C3 [3] was Active. For the same molecule, the result with HeLa C3 [2] was inactive.
Turning to `CC(=O)O[C@H]1C(=O)[C@@]2(C)[C@H]([C@H](OC(=O)c3ccccc3)[C@]3(O)C[C@H](OC(=O)[C@H](O)[C@@H](NC(=O)c4ccccc4)c4ccccc4)C(C)=C1C3(C)C)[C@]1(OC(C)=O)CO[C@@H]1C[C@@H]2O`, the outcome in the test with HeLa C3 [7], in the test on HeLa C3 [8], in the test with HeLa C3 [10], in the test with HeLa C3 [11] and in the test on HeLa C3 [12] was Active. For the same molecule, the result in the test with HeLa C3 [9] was inactive.
For the molecule `CC(C)=CCC/C(C)=C/C[C@@H]1C[C@]2(CC=C(C)C)C(=O)[C@@](CC=C(C)C)(C(=O)C(C(=O)c3ccc(O)c(O)c3)=C2O)C1(C)C`, the outcome in the test with HeLa C3 [1] and with HeLa C3 [3] was Active. Further, the result in the test on HeLa C3 [2] was inactive.
